Data published in ChEMBL document CHEMBL1143122, “Novel analogs of D-e-MAPP and B13. Part 1: synthesis and evaluation as potential anticancer agents” (Bioorg Med Chem, 2008).

Columns and labels:
Assay type in all cases: functional
[1] = tested on: SNB-75; experiment: Antiproliferative activity against human SNB75 cells after 48 hrs; conditions: SNB-75, 48 h
Outline: (§1)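 NCI 60-cell screen. Cells were grown in RPMI 1640 with 5% FBS and 2 mM L-glutamine, then plated at 5,000–40,000 cells/well according to doubling time and preincubated for 24 h at 37 °C in 5% CO2. Compounds were dissolved in DMSO at 400× the top final concentration and tested at five 10-fold dilutions from 10−4 to 10−8 M for 48 h. Growth was read spectrophotometrically; GI50 is 50% net protein reduction.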

[2] = tested on: DU-145; experiment: Antiproliferative activity against human DU145 cells after 48 hrs; conditions: DU-145, 48 h; outline: as §1
[3] = tested on: SW-620; experiment: Antiproliferative activity against human SW620 cells after 48 hrs; conditions: SW-620, 48 h
Outline: (§2)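 NCI 60-cell-line screen. Lines grown in RPMI 1640 with 5% fetal bovine serum and 2 mM L-glutamine, plated at 5,000–40,000 cells/well according to doubling time, left 24 h at 37 °C in 5% CO2. Drug stocks in DMSO at 400-fold the top final concentration. Five 10-fold dilutions, 10−4 to 10−8 M, incubated 48 h. Growth read spectrophotometrically as net protein; GI50 taken as 50% reduction.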

[4] = tested on: MDA-MB-231; experiment: Antiproliferative activity against human MDA-MB-231 cells after 48 hrs; conditions: MDA-MB-231, 48 h; outline: as §1
[5] = tested on: A498; experiment: Antiproliferative activity against human A498 cells after 48 hrs; conditions: A498, 48 h, read-out: Log TGI (converted); outline: as §1
[6] = tested on: MOLT-4; experiment: Antiproliferative activity against human MOLT4 cells after 48 hrs; conditions: MOLT-4, 48 h; outline: as §1
[7] = tested on: SK-MEL-5; experiment: Antiproliferative activity against human SKMEL5 cells after 48 hrs; conditions: SK-MEL-5, 48 h, read-out: Log LC50 (the source's name) (converted); outline: as §1
[8] = tested on: RPMI-8226; experiment: Antiproliferative activity against human RPMI8226 cells after 48 hrs; conditions: RPMI-8226, 48 h; outline: as §1
[9] = tested on: HOP-62; experiment: Antiproliferative activity against human HOP62 cells after 48 hrs; conditions: HOP-62, 48 h; outline: as §1
[10] = tested on: K562; experiment: Antiproliferative activity against human K562 cells after 48 hrs; conditions: K562, 48 h; outline: as §1
[11] = tested on: NCI-H522; experiment: Antiproliferative activity against human NCI-H522 cells after 48 hrs; conditions: NCI-H522, 48 h; outline: as §1
[12] = tested on: Hs-578T; experiment: Antiproliferative activity against human HS578T cells after 48 hrs; outline: as §1
[13] = tested on: T47D; experiment: Antiproliferative activity against human T47D cells after 48 hrs; outline: as §2
[14] = tested on: NCI-H322M; experiment: Antiproliferative activity against human NCI-H322M cells after 48 hrs; outline: as §1
[15] = tested on: HOP-92; experiment: Antiproliferative activity against human HOP92 cells after 48 hrs; conditions: HOP-92, 48 h; outline: as §1
[16] = tested on: CAKI-1; experiment: Antiproliferative activity against human CAKI1 cells after 48 hrs; conditions: CAKI-1, 48 h; outline: as §1
[17] = tested on: SK-MEL-28; experiment: Antiproliferative activity against human SKMEL28 cells after 48 hrs; conditions: SK-MEL-28, 48 h; outline: as §1
[18] = tested on: UACC-257; experiment: Antiproliferative activity against human UACC257 cells after 48 hrs; conditions: UACC-257, 48 h; outline: as §2
[19] = tested on: BT-549; experiment: Antiproliferative activity against human BT549 cells after 48 hrs; conditions: BT-549, 48 h; outline: as §1
[20] = Antiproliferative activity against human […] cells after 48 hrs; outline: as §1
[21] = tested on: TK-10; experiment: Antiproliferative activity against human TK10 cells after 48 hrs; conditions: TK-10, 48 h; outline: as §2
[22] = tested on: 786-0; experiment: Antiproliferative activity against human 786-0 cells after 48 hrs; conditions: 786-0, 48 h; outline: as §1
[23] = tested on: HT-29; experiment: Antiproliferative activity against human HT29 cells after 48 hrs; conditions: HT-29, 48 h; outline: as §1
[24] = tested on: UACC-62; experiment: Antiproliferative activity against human UACC62 cells after 48 hrs; conditions: UACC-62, 48 h; outline: as §2
[25] = tested on: Malme-3M; experiment: Antiproliferative activity against human MALME3M cells after 48 hrs; outline: as §1
[26] = tested on: KM12; experiment: Antiproliferative activity against human KM12 cells after 48 hrs; conditions: for CC50: read-out: Log LC50 (the source's name) (converted); outline: as §1
[27] = tested on: SK-MEL-2; experiment: Antiproliferative activity against human SKMEL2 cells after 48 hrs; conditions: SK-MEL-2, 48 h; outline: as §1
[28] = tested on: SF-295; experiment: Antiproliferative activity against human SF295 cells after 48 hrs; conditions: SF-295, 48 h; outline: as §1
[29] = read-out: Log LC50 (the source's name) (converted)

CCCCCCCCCCCCCCN[C@@H](C)[C@H](O)c1ccccc1
GI50 [1]: 1700 nM
CC50 [1, 29]: 6.61 µM
TGI ([1]; read-out: Log TGI (converted)): 3.39 µM
GI50 [2]: 1860 nM
CC50 [2, 29]: 6.46 µM
TGI ([2]; read-out: Log TGI (converted)): 3.47 µM
GI50 [3]: 2040 nM
LC50 (concentration killing 50% of cells) [3]: > 100 µM
GI50 [4]: 1910 nM
LC50 (50% lethal concentration) [4]: 6.46 µM
TGI ([4]; read-out: Log TGI (converted)): 3.55 µM
TGI [5]: 10 µM
GI50 [6]: 2290 nM
TGI ([6]; read-out: Log TGI (converted)): 4.68 µM
CC50 [7]: > 100 µM
GI50 [8]: 2000 nM
TGI ([8]; read-out: Log TGI (converted)): 4.37 µM
GI50 [9]: 1950 nM
CC50 [9, 29]: 6.17 µM
TGI ([9]; read-out: Log TGI (converted)): 3.47 µM
GI50 [10]: 1660 nM
LC50 [10]: 7.41 µM
TGI ([10]; read-out: Log TGI (converted)): 3.55 µM
GI50 [11]: 2040 nM
CC50 [11, 29]: 7.41 µM
TGI ([11]; read-out: Log TGI (converted)): 3.89 µM
GI50 [12]: 2190 nM
LC50 [12]: > 100 µM
TGI ([12]; read-out: Log TGI (converted)): 5.5 µM
GI50 [13]: 2090 nM
CC50 [13, 29]: 7.59 µM
TGI ([13]; read-out: Log TGI (converted)): 3.98 µM
GI50 [14]: 2040 nM
CC50 [14, 29]: 6.61 µM
TGI ([14]; read-out: Log TGI (converted)): 3.72 µM
GI50 [15]: 1510 nM
TGI ([15]; read-out: Log TGI (converted)): 3.09 µM
GI50 [16]: 1950 nM
CC50 [16, 29]: 5.89 µM
TGI ([16]; read-out: Log TGI (converted)): 3.39 µM
GI50 [17]: 1910 nM
LC50 [17]: 6.31 µM
TGI ([17]; read-out: Log TGI (converted)): 3.47 µM
GI50 [18]: 1860 nM
CC50 [18, 29]: 6.76 µM
TGI ([18]; read-out: Log TGI (converted)): 3.55 µM
GI50 [19]: 1510 nM
LC50 [19]: 5.75 µM
TGI ([19]; read-out: Log TGI (converted)): 2950 nM
GI50 [20]: 2000 nM
TGI ([20]; read-out: Log TGI (converted)): 3.8 µM
GI50 [21]: 2000 nM
CC50 [21, 29]: 6.17 µM
TGI ([21]; read-out: Log TGI (converted)): 3.47 µM
GI50 [22]: 1580 nM
CC50 [22, 29]: 5.89 µM
TGI ([22]; read-out: Log TGI (converted)): 3.09 µM
GI50 [23]: 1860 nM
LC50 [23]: 6.76 µM
TGI ([23]; read-out: Log TGI (converted)): 3.55 µM
GI50 [24]: 1820 nM
LC50 [24]: 6.31 µM
TGI ([24]; read-out: Log TGI (converted)): 3.39 µM
GI50 [25]: 2040 nM
LC50 [25]: 6.46 µM
TGI ([25]; read-out: Log TGI (converted)): 3.63 µM
GI50 ([26]; Homo sapiens, KM12, 48 h): 1860 nM
CC50 ([26]; Homo sapiens, KM12, 48 h): 6.31 µM
CC50 [26]: 5.62 µM
GI50 [27]: 1780 nM
TGI ([27]; read-out: Log TGI (converted)): 3.72 µM
GI50 [28]: 1780 nM
LC50 [28]: 6.46 µM
TGI ([28]; read-out: Log TGI (converted)): 3.39 µM
